# Results reported in ChEMBL document CHEMBL4513216, “Probing the Open Global Health Chemical Diversity Library for Multistage-Active Starting Points for Next-Generation Antimalarials” (ACS Infect Dis, 2020).
# Assay: Toxicity liver stage against HepG2, at 10uM
# Assay type: cell-based
# Design: test concentration 10 uM, cell line HepG2-A16-CD81EGFP
# Settings: human, HepG2-A16-CD81EGFP cells; read-out: INHIBITION
# In short: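 Uninfected HepG2-A16-CD81EGFP cells, 3 × 10^3 per well, 1536-well, plated on prespotted compound at 10 μM final, parasite-free screening media added to match infected plates; puromycin 10 μM positive, DMSO 0.5% negative; run in parallel with 48 h PbLuc assay at 37 °C, 5% CO2; viability by CellTiter-Glo luminescence, normalized to controls.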
row,Compound,cytotoxicity at 10 µM [%]
1,Cc1nccc(CNC(=O)N(CCCO)C2CCc3ccccc32)n1 (stereo not drawn),-27.3
2,COc1cnc(N2CCCN(c3ccc(F)cc3)CC2)nc1,-10.6
3,CC(C)NC(=O)NCCn1nc(C(F)(F)F)n(C)c1=O,-0.173
4,Cc1nc(C)n(CCNC2CCN(c3ncnc4c(C)csc34)CC2)n1,4.35
5,OC(COCc1ccco1)CN1CCC(Cn2cccn2)CC1 (stereo not drawn),-1.73
6,O=C1CC2(CCN(Cc3ccncc3)C2)CN1c1ccc2c(c1)OCO2 (stereo not drawn),-74.1
7,Cn1c(CS(=O)(=O)c2ccc(Cl)cc2)cc(=O)n(C)c1=O,7.5
8,c1cc(C2CCCN2CC2CCCCC2)n[nH]1 (stereo not drawn),-1.83
9,c1nc(-c2nc(C3CCOC3)no2)cs1 (stereo not drawn),6.18
10,CCN1CC(C)(C)CN(C(=O)CCc2ccccc2)CC1=O,0.305
11,Cn1cnc(S(=O)(=O)N2CC3(CCN(c4ccccc4)C3)C2)c1,-91.7
12,CC(NC(=O)N(C)Cc1ccncc1)c1nncn1C (stereo not drawn),2.57
13,CC(Cn1ccnc1)NC(=O)N(C)Cc1ccc2c(c1)OCCO2 (stereo not drawn),-29.5
14,CCc1ncncc1C(=O)N1CCN(Cc2ccsc2)CC1,0.956
15,COc1ccc(C)cc1-c1csc(Cn2ccc(=O)[nH]c2=O)n1,4.16
16,O=C(CCc1ccsc1)Nc1cccnc1N1CCCC1,-7.07
17,CCC(C)N(Cc1cccnc1)C(=O)c1ccc(OC)cc1O (stereo not drawn),8.65
18,c1ncn(CC2CCCCN2Cc2cn3ccsc3n2)n1 (stereo not drawn),-13.9
19,c1ccc(Cc2noc(CN3CCCC3Cn3cccn3)n2)cc1 (stereo not drawn),-2.57
20,CCCc1n[nH]c(C2CN(CCS(=O)(=O)CC)CCO2)n1 (stereo not drawn),-5.83
21,O=C(NCC1CC1)c1nc(COc2ccc3c(c2)OCO3)no1,8.89
22,O=C(Cc1ccc2c(c1)CCO2)N1CCCC1c1noc(C2CC2)n1 (stereo not drawn),-7.71
23,CCN(C(=O)c1cccc2c1OCO2)c1ccc(Br)cn1,3.44

row,Compound,cytotoxicity at 10 µM [%]
1,Cc1nc(C2CCCN(C(=O)COCc3ccccc3Cl)C2)no1 (stereo not drawn),5.8
2,COc1cnc(C2(O)CCN(C(=O)c3ccncc3)CC2)c(OC)n1,-4.38
3,CC(C)C(=O)Nc1ncn(Cc2cccc(Br)c2)n1,-9.95
4,O=C(Cc1ccccc1)NCCNS(=O)(=O)C1CCCCC1,-1.95
5,C=Cc1cccc(CN2C[C@@H]3CC[C@H]2CN(Cc2c(C)noc2C)C3)c1,-6.58
6,N#Cc1cccc(S(=O)(=O)NC(=O)c2csc(-c3ccco3)n2)c1,4.34
7,Cc1nc(S(=O)(=O)N2CCCCc3ccccc32)cn1C,-2.38
8,CCOC(=O)N1CCN(C(=O)CCn2cccc2)CC1,5.62
9,CC(C)c1noc(C(C)N2CCN(Cc3ccco3)CC2)n1 (stereo not drawn),-7.67
10,CCc1c(O)nc(SCC(=O)Nc2ccccc2)n(C(C)CC)c1=O (stereo not drawn),0.585
11,c1cnc(N2CCC(OCCN3CCCCC3)C2)nc1 (stereo not drawn),-47.3
12,CC(C)(C)c1ncc(CNc2ccccc2SCCC(N)=O)s1,55.4
13,Cc1nn(C)c2ncc(CN3CCN(Cc4ccco4)CC3)cc12,0.243
14,Cc1nnc(CN2CCCC2c2ccc(Cl)c(Cl)c2)o1 (stereo not drawn),-1.7
15,COc1ccc2oc(-c3cn(C)nc3C)c(O)c(=O)c2c1,9.96
16,Cc1cc(NC(=O)N2CCCC2CN2CCOCC2)nn1C (stereo not drawn),1.63
17,CCc1ccc(C(=O)NC2CCN(c3cnn(C)c3)C2=O)o1 (stereo not drawn),-6.13
18,Cc1cncc(C2CCCN(CC3CCC3)C2)n1 (stereo not drawn),-7.41
19,CNC(=O)[C@@H]1C[C@H]2CN(Cc3csc(C)n3)C[C@H]2N1C(C)C,7.08
20,c1ccc2c(c1)ccn2CCCNC1CCOC2(CCOCC2)C1 (stereo not drawn),-7.04
21,COCCCn1c(CN2CCCC(O)C2)cnc1S(=O)(=O)C1CCCC1 (stereo not drawn),-13.5
22,CN1CCN(c2cc(NC(=O)Cn3ccc4ccccc43)ncn2)CC1,-0.973
23,CN1CC(Nc2nc3c(cnn3C(C)(C)C)c(=O)[nH]2)CCC1=O (stereo not drawn),-4.26

row,Compound,cytotoxicity at 10 µM [%]
1,Cc1nc2ccnn2c(C)c1CCC(=O)N1CCSCC1,-4.24
2,CC(C)NC(=O)NCCn1cnc(C2CCCC2)cc1=O,-0.373
3,COc1ccccc1-c1cc(C(=O)Nc2nc[nH]n2)[nH]n1,-2.2
4,Cn1ccnc1SCCNC1CCN(c2nc3ccccc3s2)CC1,2.05
5,N#Cc1c(N2CCCCC2)nsc1-c1cccnc1,18.8
6,CC1(C)CNC(=O)c2nc(CCN3CCCCC3CO)[nH]c2C1 (stereo not drawn),-3.24
7,CN(CCc1cn[nH]c1)C(=O)C(c1ccc(F)cc1)N(C)C (stereo not drawn),-19.5
8,COc1ccc(CNC(=O)NCc2cc(C)oc2C)cc1,-6
9,COc1nc(N2CCN(C(C)=O)CC2)ncc1Br,0.27
10,O=S1(=O)[C@@H](c2ccccc2)[C@H](CO)CN1C1CC1,-4.83
11,CC(=O)N1CCCC1c1nc(CN(C)C(=O)C(C)C)cc(N(C)C)n1 (stereo not drawn),-2.62
12,Cn1cnc2cc(CCC(=O)Nc3n[nH]c(C4CCCO4)n3)ccc21 (stereo not drawn),-0.863
13,Cc1nc(COc2ccc(OC3CCCCNC3=O)cc2)oc1C (stereo not drawn),15.2
14,O=c1[nH]c(CCN2CCCCC2Cn2cccn2)nc2ccccc12 (stereo not drawn),-16.4
15,COC(=O)CCNC(=O)c1nnn(-c2ccc(C)cc2)c1C1CC1,-0.121
16,CC(=O)N1CCC(c2cncc(N3CCCCCC3)n2)CC1,11.3
17,Cc1ocnc1C(=O)N1CCN(C(=O)CC(C)C)[C@@H]2CS(=O)(=O)C[C@@H]21,12.2
18,O=S(=O)(c1ccc(-c2cnco2)cc1)N1CCCC2(CCNCC2)CC1,-11.2
19,CCSc1cncc(NCc2ccc(N3CCNC(=O)C3)cc2)n1,15.7
20,COCC(=O)N1CCCC1c1cccc(Nc2ncc(C)s2)n1 (stereo not drawn),-17
21,NC1CCc2c(ccc(=O)n2CC2CC2)C1 (stereo not drawn),-4.37
22,N#Cc1c(SCCN2CCOCC2)sc2c(O)cc(O)nc12,-7.5
23,CCc1c(C)nc2n(c1=O)CC(C(=O)Nc1sccc1C(=O)OC)CS2 (stereo not drawn),3.24

row,Compound,cytotoxicity at 10 µM [%]
1,CC(C)c1cc(N[C@H](C(N)=O)C(C)C)n2nccc2n1,-1.56
2,O=C1[C@H]2CN(C3CCOCC3)C[C@H]2CN1Cc1ccncc1,-124
3,CNC(=O)CC1CC2(CCN(Cc3nccs3)CC2)c2ccccc21 (stereo not drawn),-15
4,Cc1ccc(CC(=O)NC2CCN(c3cccc(Cl)c3)C2)cn1 (stereo not drawn),2.49
5,Cc1cnc(C(=O)N2CCc3c(nc(-c4ccncc4)[nH]c3=O)C2)cn1,8.62
6,CCn1nc(C)c(C(C)NC(=O)c2cccc(NCC(=O)O)c2)c1C (stereo not drawn),3.04
7,CC(O)CCN(C)C(=O)Nc1ccc(Br)cc1 (stereo not drawn),-2.1
8,CN(Cc1cccc(F)c1)C(=O)c1cc2c([nH]c1=O)CCCC2=O,-7.45
9,c1ccc(CN2CCC3(CC2)CC(Nc2nccs2)CO3)nc1 (stereo not drawn),-78.2
10,COc1cc(C(=O)NCCCO)cc2occc12,5.47
11,Cc1noc(CN2CC=C(c3cnn(C4CCS(=O)(=O)C4)c3)CC2)n1 (stereo not drawn),-0.89
12,CCCn1c(C)c(CC(=O)N[C@H](C)C(=O)OC)c2c1CC(C)(C)CC2=O,-2.06
13,c1ccc(NCc2ccc(Cn3ccnc3)cc2)nc1,70.9
14,Cc1cnn(CC2CCCCN2C(=O)Cc2c(C)noc2C)c1 (stereo not drawn),-0.807
15,CCNC(=O)Nc1ccc(N2CCC(OC)CC2)c(C(F)(F)F)c1,20.4
16,Cc1cc(CCC(N)=O)cc(C2CCCN2Cc2ccnn2C)n1 (stereo not drawn),-19.8
17,COc1ccc(-c2cnc3c(c2)CN(C2CC2)C(=O)CCN3)cc1,4.09
18,Cn1cnnc1C1CCCN(C(=O)NCc2ccc3c(c2)OCO3)C1 (stereo not drawn),-1.9
19,Cc1csc2nc3n(c(=O)c12)CCN(Cc1ccccn1)CC3,-18.2
20,CC1=C(c2ccc(Cl)cc2)S(=O)(=O)N=C1N1CCc2ccccc21,-17.1
21,CNC(=O)Cc1noc(Cc2ccc3c(c2)CCCC3)n1,-14.1
22,OC(CNCCn1cccn1)c1ccc(F)c(F)c1 (stereo not drawn),2.05
23,COCCN1CCC(CN(Cc2ccncc2)C2CCC2)CC1,-2.33

row,Compound,cytotoxicity at 10 µM [%]
1,Cc1cc(-c2cnc(N3CCC(O)CC3)nc2-c2cccnc2C)on1,-25.2
2,CCOc1ccccc1N(C)C(=O)c1cscn1,-0.704
3,Cc1ccc(C(=O)OC(C)Cn2cccn2)c(=O)[nH]1 (stereo not drawn),3.35
4,COc1ccc(CN2CCn3cccc3C2C)cc1F (stereo not drawn),-2.63
5,CC(NC(=O)N1CCN(c2ccccc2O)CC1)c1nncn1C (stereo not drawn),-6.01
6,CCOc1cc(C)nc(N2CCN(C(=O)c3cc[nH]n3)CC2)n1,-8.21
7,O=C(c1cncc(N2CCC3(CCNCC3)CC2)n1)N1CCCC1,-14.6
8,COC(=O)[C@@H](NC(=O)c1coc(COc2cccc(F)c2)n1)C(C)C,-142
9,CC(C)Oc1cccc(C(O)CNC(=O)Nc2cccs2)c1 (stereo not drawn),2.19
10,c1cnc(NCc2n[nH]c3c2CCN(Cc2cccnc2)C3)nc1,-7.15
11,CC(C)N(CCNCc1ccc(C#N)cc1)C1CC1,-2.54
12,CC(C)c1nc(C(=O)N2CCOCC2CC(=O)c2ccco2)c[nH]1 (stereo not drawn),0.769
13,CC(C)S(=O)(=O)CCN1CCc2c(ncn2C2CC2)C1,-13.9
14,Cc1c(CCC(=O)N2CCOC(c3cnccn3)C2)cnn1C (stereo not drawn),-1.87
15,CC(=O)N(C)CC(=O)Nc1cccc(N2CCN(CC3CC3)CC2)c1,1.75
16,CC(C)c1cc(C(=O)N(C)C(C)c2nccs2)no1 (stereo not drawn),-9.15
17,CCc1nnc2n1CCN(CC(=O)N1CCc3ccccc3C1)C2,-7.83
18,Cc1csc(CCNC(=O)Nc2cc(C(F)(F)F)c[nH]c2=O)n1,8.13
19,CC(C)N1CC(NC(=O)c2ccc(Cl)s2)CC1=O (stereo not drawn),-8.51
20,Cc1cnc(NS(=O)(=O)c2ccccc2)s1,-2.56
21,CC(C)c1cc(NCC(O)CO)n2nccc2n1 (stereo not drawn),-24.8
